Screening data (PubChem)
Most compounds without a hit are left out; they make up all but 2.3% or so of the library.
Arr AP2 block = inhibitors of beta-arrestin/AP2 binding, primary screen, biochemical, GPCR trafficking, flow cytometry | beta-arrestin 1 C-terminal peptide binding to AP2 beta2-adaptin appendage (human) | FITC-arrestin peptide / GST-AP2 beads; AP2 beta2 appendage carries R879A mutation | inhibition, % at 10 µM | 340,000 compounds, 0.31% hits | AID 504490, 2011;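 active = inhibition above a set limit, near 3 SD of compounds lacking own fluorescence, cut at about 54% in these data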
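System: GST-AP2 R879A bound to glutathione beads, E. coli-expressed. Also added: 50 nM FITC-arrestin peptide. Schedule: compound with beads 12 min RT, then probe 1 h RT. Signal: bead flow cytometry, FITC channel. Read-out basis: percent response.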
MEKK2wt PB1 HTS = modulators of MEK5 binding to wildtype MEKK2, primary screen, biochemical, multiplex bead flow cytometry, Alexa488-MEK5; Mitogen-activated protein kinase kinase kinase 2 (Homo sapiens), Q9Y2U5; Alexa488-MEK5 binding to MEKK2 WT; actives lie on both sides; binding response (% of control), % at 10 µM; 290,000 compounds, 1.1% hits; AID 1531, 2009; in the data active = binding response below about 67% or above about 130%
MEKK3 PB1 HTS = modulators of MEKK3-MEK5 PB1 binding, primary screen, biochemical, wildtype MEKK3, multiplex bead flow cytometry, Alexa488-MEK5 | Mitogen-activated protein kinase kinase kinase 3 (Homo sapiens), Q99759 | bead-based flow cytometry, Alexa488-MEK5 binding to MEKK3; actives lie on both sides; 0 = blocked by unlabeled MEK5, 100 = vehicle | binding response (% of control), % at 10 µM | 290,000 compounds, 1.4% hits;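 active = binding response more than 3 SD above or below the average of its plate-row segment, actives on both sides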;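 note: Alexa488 bead fluorescence after subtracting the streptavidin-only scavenger bead signal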
Target sequence (Q99759 whole entry, looked up): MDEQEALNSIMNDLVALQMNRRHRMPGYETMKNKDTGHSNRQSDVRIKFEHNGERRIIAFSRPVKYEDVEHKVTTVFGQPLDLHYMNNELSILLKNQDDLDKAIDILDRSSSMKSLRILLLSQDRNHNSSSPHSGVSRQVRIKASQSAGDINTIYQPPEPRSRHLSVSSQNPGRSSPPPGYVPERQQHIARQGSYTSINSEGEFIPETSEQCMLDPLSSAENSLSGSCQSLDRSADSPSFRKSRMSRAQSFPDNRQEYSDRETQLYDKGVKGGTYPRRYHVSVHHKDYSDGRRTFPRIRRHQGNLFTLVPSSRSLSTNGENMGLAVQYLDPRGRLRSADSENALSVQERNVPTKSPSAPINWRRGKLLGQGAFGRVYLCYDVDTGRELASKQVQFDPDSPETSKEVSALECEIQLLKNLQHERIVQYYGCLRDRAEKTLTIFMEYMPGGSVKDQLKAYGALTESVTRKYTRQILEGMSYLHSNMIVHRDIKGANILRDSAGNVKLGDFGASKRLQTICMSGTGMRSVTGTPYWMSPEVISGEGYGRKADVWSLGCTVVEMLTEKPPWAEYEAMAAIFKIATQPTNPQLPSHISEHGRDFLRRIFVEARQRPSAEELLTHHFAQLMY
MEKK2 mut-MEK5 = MEK5 binding signal on mutant MEKK2 PB1, primary screen, biochemical, multiplex bead flow cytometry, Alexa488-MEK5; percent response, % at 10 µM; AID 1530, 2009; Alexa488-MEK5 binding to MEKK2 mutant; 290,000 compounds, 0.35% hits; in the data active = percent response above about 24%, passing the limit was not always enough
Of the large screens only hits and unclear results are named; the others gave an inactive call; [ ] = remark or other dose.

CCCCn1c(N)c(N(CC)C(=O)C(c2ccccc2)c2ccccc2)c(=O)[nH]c1=O	MEKK2 mut-MEK5 64
N#CC1=C(N)OC2=C(CCc3ccccc32)C1c1ccccc1Cl (stereo not given)	MEKK3 PB1 HTS 144
CC1CCN(CCCNC(=O)c2cc3c(Cl)nc4ccccc4c3s2)CC1	MEKK2wt PB1 HTS 154
Oc1oc(-c2cccc3ccccc23)nc1/C=N/c1nccs1	MEKK3 PB1 HTS 130
C/C(=N\NC(=O)COc1cccc(Br)c1)c1ccc2c(c1)OCCO2	none (no result: MEKK2wt PB1 HTS, MEKK3 PB1 HTS, MEKK2 mut-MEK5)
COc1ccc(-c2cc(-c3nnc(COC(=O)CC4CC5CCC4C5)o3)c3ccccc3n2)cc1OC (stereo not given)	none
Cn1c(SCCN2CCCC2)nnc1C1CCN(S(=O)(=O)c2cccc(F)c2)CC1	none
CCOC(=O)c1c(-c2ccccc2)csc1NC(=O)C(C)NCCCN1CCOCC1 (stereo not given)	none
CCC(C)Nc1nc(-c2c[nH]c3ccccc23)cs1 (stereo not given)	MEKK2wt PB1 HTS -19, MEKK3 PB1 HTS 78[inhibitor]
Cc1nc2nc(SCC(=O)NCCCN3CCCCCC3)nn2c(C)c1Cc1ccccc1	MEKK2wt PB1 HTS 190, MEKK2 mut-MEK5 34
Clc1nc2ccccc2cc1/C=N/Nc1nc2ccccc2[nH]1	MEKK3 PB1 HTS 156
CSCCC(NC(=O)COc1ccccc1)C(=O)N1CCOCC1 (stereo not given)	none (no result: MEKK2wt PB1 HTS, MEKK3 PB1 HTS, MEKK2 mut-MEK5)
Cc1ccc(CNC(=O)c2cc3c(s2)CS(=O)(=O)C3)cc1	MEKK2wt PB1 HTS 0.0[inhibitor], MEKK3 PB1 HTS 2.0[inhibitor]
C=CCn1cc(/C=N/Nc2nc3ccccc3[nH]2)c2ccccc21	MEKK2wt PB1 HTS 232
Cc1nn(C(C)C(=O)NCCCN2CCCCCC2)c(=O)c2c1sc1ccccc12 (stereo not given)	MEKK2wt PB1 HTS 162, MEKK2 mut-MEK5 27
CCOC(=O)C(=CNc1ccc(C(F)(F)F)cc1)C(=O)OCC	none
COc1cc2nc(N3CCN(C(=O)c4ccco4)CC3)nc(N)c2cc1OC	none
Cc1ccc2nc(-c3ccccc3)nn2c1	none (no result: MEKK2wt PB1 HTS, MEKK3 PB1 HTS, MEKK2 mut-MEK5)
COc1ccc(/C=C/C(=O)c2cc(F)ccc2OC(=O)c2ccccc2C)cc1OC	MEKK3 PB1 HTS 150
O=S(=O)(Nc1ccc(-c2ccc3nncn3n2)cc1)c1cccc(F)c1	none (no result: MEKK2wt PB1 HTS, MEKK3 PB1 HTS, MEKK2 mut-MEK5)
CCC(C)NC(=O)C1CCN(c2nc(C)cc(C)n2)CC1 (stereo not given)	none
CC1=[N+](C)c2c(ccc3cccnc23)C1(C)C	MEKK2wt PB1 HTS -9.0
Clc1ccc(/C=C/c2ncc[nH]2)c(Cl)c1	none
Cc1ccc2nc(-c3ccc4c(c3)OCCO4)cn2c1	none
COc1ccc(C(c2nnnn2C(C)C)N2CCN(C(=O)c3ccco3)CC2)cc1 (stereo not given)	MEKK2wt PB1 HTS 46[inhibitor], MEKK3 PB1 HTS 53[inhibitor]
CC(C)(C)OC(=O)N1CCC(CC2CC(c3cccc(Br)c3)=NO2)(C(=O)NCC2CCCCC2)CC1 (stereo not given)	none
CCOC(=O)C1=C(C(=O)OCC)N(Cc2ccccc2)CCC1=O	none (no result: MEKK2wt PB1 HTS, MEKK3 PB1 HTS, MEKK2 mut-MEK5)
Cc1ccc(C(C)C)cc1NC(=O)Nc1ccc([N+](=O)[O-])cc1	MEKK2wt PB1 HTS 157, MEKK2 mut-MEK5 25
CCCCN(CC)CCCNC(=S)Nc1ccc2nc(N3CCN(CC)CC3)cc(C)c2c1	MEKK2wt PB1 HTS 138
CCN(CC)C(=O)C[n+]1cccc(C(N)=O)c1	none
CC(C)C(=O)NC(NC(=O)C(C)C)c1ccc([N+](=O)[O-])cc1	MEKK2wt PB1 HTS -1.0
COc1ccc2cc(OC)c(C(=O)N3CCOCC3)cc2c1	MEKK2wt PB1 HTS -7.0
COc1ccc(CCN(C)C(=O)c2c(C)nn(CC(C)C)c2Cl)cc1OC	MEKK2wt PB1 HTS 44[inhibitor], MEKK3 PB1 HTS 55[inhibitor]
COc1cc(/C=C(\C#N)c2nc(-c3cc4ccccc4oc3=O)cs2)ccc1O	none
O=C(COc1ccc(C(=O)NCCc2ccccc2)cc1)Nc1ccccc1	none
COc1cc(/C=C2\SC(=S)N(NC(=O)c3ccncc3)C2=O)ccc1O	MEKK2wt PB1 HTS -3.0
Cc1cc(O)c(C(C)C)cc1NC(=O)Nc1ccc([N+](=O)[O-])cc1	none (no result: MEKK2wt PB1 HTS, MEKK3 PB1 HTS, MEKK2 mut-MEK5)
Cc1ccc(S(=O)(=O)NCCN=Cc2ccc(N(C)C)cc2)cc1	MEKK2wt PB1 HTS 61[inhibitor]
COc1ccc(N(CC(=O)Nc2cc(C)ccc2C)S(=O)(=O)c2ccccc2[N+](=O)[O-])c(OC)c1	none
CCOc1ccc(CSCCNC(=S)Nc2ccccc2)cc1	MEKK3 PB1 HTS 128
CC1=Nc2ccccc2/C1=C\c1nc(-c2ccccc2)oc1O	MEKK2wt PB1 HTS 4.0
COc1ccc(CNC(=O)CCCN2C(=O)c3ccccc3C2=O)cc1	none
Cc1noc(C)c1C(=O)OCC(=O)NC(=O)NC12CC3CC(CC(C3)C1)C2	none
CCCN(CCC)CCCNC(=S)Nc1ccc2nc(N3CCCC3)cc(C)c2c1	MEKK2wt PB1 HTS 156
C/C(=N/NC(=O)c1cccs1)c1c(C)[nH]n(-c2nc3ccccc3s2)c1=O	MEKK3 PB1 HTS 139
O=C(O)c1cccnc1Sc1ccccc1Cl	MEKK2wt PB1 HTS 29
Cc1c(/C=N/Nc2nc3ccccc3[nH]2)c2ccccc2n1C	MEKK2wt PB1 HTS 168
O=C(CCSCc1ccccc1Cl)NC1CCCCC1	none
CC(C)N1CCc2c(sc(NC(=O)c3ccc4ccccc4c3)c2C(N)=O)C1	MEKK2wt PB1 HTS 134
CCCC(=O)Nc1ccc(C=C(C(C)=O)C(C)=O)cc1	none
O=[N+]([O-])/C=C/c1cn(Cc2ccc(Cl)cc2)c2ccccc12	MEKK2wt PB1 HTS 2.0
CC(=O)N1CCN(C(=S)NC(=O)C23CC4CC(CC(C4)C2)C3)CC1	none
O=c1c2ccccc2cnn1Cc1n[nH]c(=S)n1-c1ccccc1Cl	none
CCOC(=O)c1nc2cc3n(c(C)c-2c1C)C(C)C(C)=C3C (stereo not given)	MEKK3 PB1 HTS 127
CCCCNC(=O)c1ccc(Cn2c(=S)[nH]c3c([nH]c4ccc(OC)cc43)c2=O)cc1	none (no result: Arr AP2 block)
O=C1CSC(=S)N1/N=C/c1ccc(O)c(O)c1O	Arr AP2 block 57
